ChEMBL document CHEMBL4270554, “Discovery of the cancer cell selective dual acting anti-cancer agent (Z)-2-(1H-indol-3-yl)-3-(isoquinolin-5-yl)acrylonitrile (A131)” (Eur J Med Chem, 2018)
Active and inactive are the calls of the source. The rule behind the calls is not given here.

Experiments:
[1] = Solubility of the compound in 60% PEG400/40% water at pH 5 by HPLC analysis; type: physicochemical
In short: (§1)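 1 mg of HCl salt mixed with vehicle (0.5 mL total), target 1 mg/mL. Components added in order: organic solvent (DMSO, ethanol or NMP), then PEG400, then water, vortexing after each addition. Sonicated 15 min, left 3 h at room temperature, then centrifuged 5 min.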

[2] = AUC (0 to t) in Wistar rat at 2 mg/kg, iv by LC-MS/MS analysis; type: ADME, organism-based; conditions: in vivo
In short: (§2)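 Male Wistar rats (n = 3), intravenous dose of 2 mg/kg HCl salt as 1 mg/ml solution in 10% DMSO, 50% PEG400, 40% water pH 5. Catheter blood sampling over 0–4 h into heparin. Plasma separated, stored at -80 °C, measured by LC-MS/MS. Non-compartmental estimation, mean (SD).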

[3] = Terminal half life in Wistar rat at 2 mg/kg, iv by LC-MS/MS analysis; type: ADME, organism-based; conditions: in vivo, read-out: beta t1/2 (converted)
In short: (§3)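 Male Wistar rats, n = 3 per route, dosed with HCl salt as 1 mg/mL solution in 10% DMSO/50% PEG400/40% water pH 5. Doses 2 mg/kg iv or 10 mg/kg po. Heparinised blood sampled via catheter (0–4 h iv, 0–24 h po), plasma analysed by LC-MS/MS. Parameters derived by non-compartmental analysis.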

[4] = Solubility of the compound in 60% PEG400/40% water at pH 7 by HPLC analysis; type: physicochemical; in short: as §1
[5] = Half life in Wistar rat at 10 mg/kg, po by LC-MS/MS analysis; type: ADME, organism-based; conditions: in vivo
In short: (§4)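 Male Wistar rats dosed orally at 10 mg/kg with HCl salt as solution in 10% DMSO, 50% PEG400, 40% water pH 5. Catheter blood over 0-24 h into heparin, plasma by LC-MS/MS. Non-compartmental PK; n = 3, mean (SD).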

[6] = Solubility of the compound in 10% NMP/50% PEG400/40% water at pH 5 by HPLC analysis; type: physicochemical; in short: as §1
[7] = Solubility of the compound in 10% DMSO/50% PEG400/40% water at pH 3.5 by HPLC analysis; type: physicochemical; in short: as §1
[8] = AUC (0 to infinity) in Wistar rat at 10 mg/kg, po by LC-MS/MS analysis; type: ADME, organism-based; parameters: dose 10 mg/kg, time infinity, route oral; conditions: in vivo
In short: (§5)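 Male Wistar rats (n = 3), single oral dose of 10 mg/kg HCl salt given as 1 mg/ml solution in 10% DMSO, 50% PEG400, 40% water pH 5. Blood drawn from catheter over 0–24 h into heparin tubes. Plasma spun off, stored at -80 °C, quantified by LC-MS/MS. Parameters by non-compartmental analysis, mean (SD).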

[9] = Tmax in Wistar rat at 10 mg/kg, po by LC-MS/MS analysis; type: ADME, organism-based; conditions: in vivo; in short: as §3
[10] = Solubility of the compound in 10% DMSO/90% water at pH 5 by HPLC analysis; type: physicochemical; in short: as §1
[11] = Solubility of the compound in 10% DMSO/90% water at pH 7 by HPLC analysis; type: physicochemical; in short: as §1
[12] = Cmax in Wistar rat at 10 mg/kg, po by LC-MS/MS analysis; type: ADME, organism-based; parameters: dose 10 mg/kg, route oral; conditions: in vivo; in short: as §4
[13] = MRT in Wistar rat at 2 mg/kg, iv by LC-MS/MS analysis; type: ADME, organism-based; conditions: in vivo; in short: as §3
[14] = Solubility of the compound in 10% DMSO/50% PEG400/40% water at pH 5 by HPLC analysis; type: physicochemical; in short: as §1
[15] = Solubility of the compound in 10% NMP/50% PEG400/40% water at pH 3.5 by HPLC analysis; type: physicochemical; in short: as §1
[16] = AUC (0 to t) in Wistar rat at 10 mg/kg, po by LC-MS/MS analysis; type: ADME, organism-based; conditions: in vivo; in short: as §5
[17] = Solubility of the compound in 60% PEG400/40% water at pH 3.5 by HPLC analysis; type: physicochemical; in short: as §1
[18] = Oral bioavailability in Wistar rat at 10 mg/kg by LC-MS/MS analysis; type: ADME, organism-based; conditions: in vivo; in short: as §3
[19] = MRT in Wistar rat at 10 mg/kg, po by LC-MS/MS analysis; type: ADME, organism-based; conditions: in vivo; in short: as §3
[20] = Solubility of the compound in 10% EtOH/50% PEG400/40% water at pH 3.5 by HPLC analysis; type: physicochemical; in short: as §1
[21] = AUC (0 to infinity) in Wistar rat at 2 mg/kg, iv by LC-MS/MS analysis; type: ADME, organism-based; parameters: dose 2 mg/kg, time infinity, route intravenous; conditions: in vivo; in short: as §2
[22] = Solubility of the compound in 10% EtOH/50% PEG400/40% water at pH 5 by HPLC analysis; type: physicochemical; in short: as §1
[23] = Solubility of the compound in 10% DMSO/90% water at pH 3.5 by HPLC analysis; type: physicochemical; in short: as §1
HeLa [24] = assay: Induction of mitotic arrest in human HeLa cells assessed as formation of disorganized spindles at 15 to 25 uM after 6 hrs by DAPI staining-based immunofluorescence analysis; type: functional, cell-based
HeLa [25] = assay: Induction of autophagy in human HeLa cells assessed as increase in LC3-2 to LC3-1 ratio at 1.25 uM after 6 hrs by immunoblot analysis relative to control; type: functional
In short: (§6)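 HeLa cells exposed 6 h to test agent (0.625–10 μM series) or chloroquine (1.25–100 μM series) vs DMSO; lysed in 1% Triton buffer (25 mM Tris pH 8.0, 150 mM NaCl, DTT, protease/phosphatase inhibitors), 14% SDS-PAGE, immunoblot with anti-LC3, anti-pH3(Ser10), β-actin loading. LC3-II/LC3-I band intensity ratio expressed relative to DMSO control.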

HeLa [26] = assay: Induction of autophagy in human HeLa cells assessed as increase in LC3-2 to LC3-1 ratio at 2.5 uM after 6 hrs by immunoblot analysis relative to control; type: functional; in short: as §6
HeLa [27] = assay: Induction of autophagy in human HeLa cells assessed as increase in LC3-2 to LC3-1 ratio at 10 uM after 6 hrs by immunoblot analysis relative to control; type: functional; in short: as §6
HeLa [28] = assay: Induction of autophagy in human HeLa cells assessed as increase in LC3-2 to LC3-1 ratio at 50 uM after 6 hrs by immunoblot analysis relative to control; type: functional; in short: as §6
HeLa [29] = assay: Induction of mitotic arrest in human HeLa cells assessed as formation of misaligned chromosomes at 15 to 25 uM after 6 hrs by DAPI staining-based immunofluorescence analysis; type: functional, cell-based
HeLa [30] = assay: Induction of autophagy in human HeLa cells assessed as increase in LC3-2 to LC3-1 ratio at 100 uM after 6 hrs by immunoblot analysis relative to control; type: functional; in short: as §6
HeLa [31] = assay: Inhibition of mitotic progression in human HeLa cells assessed as upregulation of phosphorylated histone H3 (Ser10) level up to 100 uM after 6 hrs by immunoblot analysis; type: functional, cell-based
In short: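 HeLa cells treated 6 h with 0.625–10 μM test agent or chloroquine (1.25–100 μM), or DMSO. Lysis in 1% Triton buffer (pH 8.0) with protease and phosphatase inhibitors, 14% SDS-PAGE, immunoblot for LC3, pH3 (Ser10) and β-actin. Band intensity ratios (LC3-II/LC3-I; pH3) expressed relative to DMSO control.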

Cl.N#C/C(=C\c1cccc2cnccc12)c1c[nH]c2ccccc12
solubility [1]: 0.94 mg/mL
AUC(0-t) [2]: 0.82 µg·h/mL
half-life [3]: 21.6 min
solubility [4]: 0.869 mg/mL
half-life [5]: 96 min
solubility [6]: 1.17 mg/mL
solubility [7]: 0.966 mg/mL
AUC(0-inf) [8]: 1.77 µg·h/mL
Tmax [9]: 43.2 min
solubility [10]: 0.006 mg/mL
solubility [11]: 0.003 mg/mL
Cmax [12]: 1.13 µg/mL
MRT [13]: 17.4 min
solubility [14]: 1.2 mg/mL
solubility [15]: 1.22 mg/mL
AUC(0-t) [16]: 1.69 µg·h/mL
solubility [17]: 1.05 mg/mL
bioavailability [18]: 43%
MRT [19]: 113 min
solubility [20]: 1.3 mg/mL
AUC(0-inf) [21]: 0.822 µg·h/mL
solubility [22]: 0.741 mg/mL
solubility [23]: 0.007 mg/mL

CCN(CC)CCCC(C)Nc1ccnc2cc(Cl)ccc12 (stereo unspecified) [CHLOROQUINE]
Activity (HeLa [24]): inactive
fold change (FC) (HeLa [25]): 1.7
fold change (FC) (HeLa [26]): 1.9
fold change (FC) (HeLa [27]): 3.1
fold change (FC) (HeLa [28]): 4.2
Activity (HeLa [29]): inactive
fold change (FC) (HeLa [30]): 4.2
inhibition (HeLa [31]): inactive
